Measurements: ChEMBL document CHEMBL1156227, “New aromatic monoesters of alpha-aminoaralkylphosphonic acids as inhibitors of aminopeptidase N/CD13” (Bioorg Med Chem, 2010)

Each compound was assayed on HT-1080 (assay: Cytotoxicity against human HT1080 cells assessed as cell growth inhibition at 300 uM after 72 hrs by XTT assay relative to control).
Assay type: functional
Set-up: scale not given: the % may be the effect or the level left
In short: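 HT-1080 cells kept adherent in DMEM plus 2 mM L-glutamine, 10% heat-inactivated FBS and penicillin–streptomycin at 37 °C, 5% CO2. Exposed 72 h to inhibitor (0–300 μM; 0.1 M NaOH stock diluted in medium), with vehicle controls given matching 0.1 M NaOH. XTT staining for 4 h, absorbance at 490 nm, expressed as percentage growth relative to untreated culture.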

**Q.** How did the Activity turn out when CCC(N)P(=O)(O)Oc1ccc(C(C)(C)C)cc1 (stereo unspecified) was run?
**A.** 36%

These compounds were tested against T1, Aminopeptidase N (Sus scrofa, UniProt P15145) (assay: Inhibition of pig kidney aminopeptidase N using Leu-AMC as substrate).
T1 sequence (P15145 whole entry): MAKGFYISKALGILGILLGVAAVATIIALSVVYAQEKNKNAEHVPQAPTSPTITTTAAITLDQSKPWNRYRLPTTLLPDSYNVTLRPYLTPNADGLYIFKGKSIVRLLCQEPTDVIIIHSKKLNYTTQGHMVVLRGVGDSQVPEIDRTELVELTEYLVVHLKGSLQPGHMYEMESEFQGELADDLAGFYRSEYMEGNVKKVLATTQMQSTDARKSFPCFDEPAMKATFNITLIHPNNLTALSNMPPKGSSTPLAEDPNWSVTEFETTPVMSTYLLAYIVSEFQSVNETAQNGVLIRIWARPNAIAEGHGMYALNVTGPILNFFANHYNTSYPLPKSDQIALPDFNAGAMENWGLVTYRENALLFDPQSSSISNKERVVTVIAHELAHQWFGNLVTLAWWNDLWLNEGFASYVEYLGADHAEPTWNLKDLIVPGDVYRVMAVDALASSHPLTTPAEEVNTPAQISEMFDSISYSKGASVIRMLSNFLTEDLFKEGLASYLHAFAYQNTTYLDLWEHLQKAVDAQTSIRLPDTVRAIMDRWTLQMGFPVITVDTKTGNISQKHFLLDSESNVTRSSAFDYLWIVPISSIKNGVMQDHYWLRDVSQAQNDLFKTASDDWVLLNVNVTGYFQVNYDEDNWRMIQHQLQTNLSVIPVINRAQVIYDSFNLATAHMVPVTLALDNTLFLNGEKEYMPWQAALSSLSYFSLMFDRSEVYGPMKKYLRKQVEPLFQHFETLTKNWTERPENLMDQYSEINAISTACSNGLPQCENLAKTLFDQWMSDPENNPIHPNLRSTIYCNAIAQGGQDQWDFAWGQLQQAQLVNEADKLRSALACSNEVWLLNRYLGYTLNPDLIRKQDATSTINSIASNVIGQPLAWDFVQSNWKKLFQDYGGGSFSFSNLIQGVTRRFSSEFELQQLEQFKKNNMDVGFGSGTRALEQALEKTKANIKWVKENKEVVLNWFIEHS

**Q.** Which IC50 does the source give for Cc1cc(C)c(C)c(OP(=O)(O)C(C)N)c1 (stereo unspecified) here?
**A.** 14 µM

**Q.** How did the IC50 turn out when CCC(CC)C(N)P(=O)(O)Oc1ccccc1 (stereo unspecified) was run?
**A.** > 100 µM

**Q.** Which IC50 does the source give for Cc1ccc(C)c(OP(=O)(O)C(N)CCc2ccccc2)c1 (stereo unspecified) here?
**A.** 15 µM

**Q.** Which IC50 does the source give for CCC(N)P(=O)(O)Oc1ccc(C)cc1 (stereo unspecified) here?
**A.** 7 µM

**Q.** With CC(C)(C)CC(C)(C)c1ccc(OP(=O)(O)C(N)CCc2ccccc2)cc1 (stereo unspecified) as the compound, how does the IC50 read?
**A.** 6.3 µM

**Q.** CC(C)CC(N)P(=O)(O)Oc1ccccc1 (stereo unspecified) was tested. Which IC50 did it give?
**A.** 9.3 µM

**Q.** How did the IC50 turn out when CCC(N)P(=O)(O)Oc1ccc(C)c(C)c1 (stereo unspecified) was run?
**A.** 3 µM

**Q.** How did the IC50 turn out when CCCCC(N)P(=O)(O)Oc1ccc(OC)cc1 (stereo unspecified) was run?
**A.** 210 µM

**Q.** How did the IC50 turn out when COc1ccc(OP(=O)(O)C(N)CCc2ccccc2)cc1 (stereo unspecified) was run?
**A.** 2.9 µM

**Q.** How did the IC50 turn out when CCCCC(N)P(=O)(O)Oc1ccc(C(=O)O)cc1 (stereo unspecified) was run?
**A.** 55 µM

**Q.** How did the IC50 turn out when CC(N)P(=O)(O)Oc1ccc(C(C)(C)C)cc1 (stereo unspecified) was run?
**A.** 8.2 µM

**Q.** How did the IC50 turn out when CCCCC(N)P(=O)(O)Oc1ccccc1 (stereo unspecified) was run?
**A.** 5.6 µM

**Q.** Which IC50 does the source give for CC(C)C(N)P(=O)(O)Oc1ccccc1 (stereo unspecified) here?
**A.** 14 µM

**Q.** With Cc1cc(C)c(C)c(OP(=O)(O)C(N)CCc2ccccc2)c1 (stereo unspecified) as the compound, how does the IC50 read?
**A.** 5 µM

**Q.** Which IC50 does the source give for NC(Cc1ccccc1)P(=O)(O)O (stereo unspecified) here?
**A.** 54 µM

**Q.** Which IC50 does the source give for CCCCC(N)P(=O)(O)O (stereo unspecified) here?
**A.** 75 µM

**Q.** How did the IC50 turn out when CCCC(N)P(=O)(O)O (stereo unspecified) was run?
**A.** 15 µM

**Q.** With CCC(N)P(=O)(O)Oc1ccc(C(C)(C)C)cc1 (stereo unspecified) as the compound, how does the IC50 read?
**A.** 1.1 µM

**Q.** Which IC50 does the source give for CC(C)C(N)P(=O)(O)O (stereo unspecified) here?
**A.** 104 µM

**Q.** Which IC50 does the source give for CCCCC(N)P(=O)(O)Oc1cc(C)ccc1C (stereo unspecified) here?
**A.** 200 µM

**Q.** With NC(CCc1ccccc1)P(=O)(O)Oc1ccc(C(=O)O)cc1 (stereo unspecified) as the compound, how does the IC50 read?
**A.** 22 µM

**Q.** For CCc1ccc(OP(=O)(O)C(C)N)cc1 (stereo unspecified), which IC50 is on record?
**A.** 8.3 µM

**Q.** How did the IC50 turn out when CC(C)c1ccc(OP(=O)(O)C(N)CCc2ccccc2)cc1 (stereo unspecified) was run?
**A.** 0.5 µM

**Q.** For CCC(N)P(=O)(O)O (stereo unspecified), which IC50 is on record?
**A.** 50 µM

**Q.** With CCCCCC(N)P(=O)(O)O (stereo unspecified) as the compound, how does the IC50 read?
**A.** 8.3 µM

**Q.** Which IC50 does the source give for CCCCCC(N)P(=O)(O)Oc1ccccc1 (stereo unspecified) here?
**A.** 4.8 µM

**Q.** Which IC50 does the source give for CCCCC(N)P(=O)(O)Oc1ccc(C)cc1 (stereo unspecified) here?
**A.** 1 µM

**Q.** With CCC(N)P(=O)(O)Oc1ccc(C(=O)O)cc1 (stereo unspecified) as the compound, how does the IC50 read?
**A.** 200 µM

**Q.** NC(c1ccccc1)P(=O)(O)Oc1ccccc1 (stereo unspecified) was tested. Which IC50 did it give?
**A.** 21 µM

**Q.** Which IC50 does the source give for NC(CCc1ccccc1)P(=O)(O)Oc1ccccc1 (stereo unspecified) here?
**A.** 6.2 µM

**Q.** Which IC50 does the source give for CCC(N)P(=O)(O)Oc1cc(C)ccc1C (stereo unspecified) here?
**A.** 120 µM

**Q.** For Cc1ccc(OP(=O)(O)C(N)CCc2ccccc2)cc1C (stereo unspecified), which IC50 is on record?
**A.** 2.2 µM

**Q.** NC(Cc1ccccc1)P(=O)(O)Oc1ccccc1 (stereo unspecified) was tested. Which IC50 did it give?
**A.** 8.2 µM

**Q.** CC(C)(C)c1ccc(OP(=O)(O)C(N)CCc2ccccc2)cc1 (stereo unspecified) was tested. Which IC50 did it give?
**A.** 1.9 µM

**Q.** How did the IC50 turn out when CC(C)CC(N)P(=O)(O)O (stereo unspecified) was run?
**A.** 37 µM

**Q.** With CC(N)P(=O)(O)O (stereo unspecified) as the compound, how does the IC50 read?
**A.** 42 µM

**Q.** For NC(c1ccccc1)P(=O)(O)O (stereo unspecified) [AMINO(PHENYL)METHYLPHOSPHONIC ACID], which IC50 is on record?
**A.** 220 µM

**Q.** Which IC50 does the source give for CCc1ccc(OP(=O)(O)C(N)CCc2ccccc2)cc1 (stereo unspecified) here?
**A.** 13 µM

**Q.** For CCCCC(N)P(=O)(O)Oc1ccc(C)c(C)c1 (stereo unspecified), which IC50 is on record?
**A.** 1.4 µM

The compounds below were run on PANC-1 (assay: Cytotoxicity against human PANC1 cells assessed as cell growth inhibition after 72 hrs by XTT assay).
Assay type: functional
Set-up: scale not given: the % may be the effect or the level left
In short: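 PANC-1 cells grown adherent in DMEM with 2 mM L-glutamine, 10% uninactivated FBS and 1% penicillin–streptomycin at 37 °C, 5% CO2. Treated 72 h with inhibitor (0–300 μM; stocks in 0.1 M NaOH, diluted in medium; vehicle controls), alone or with TNF-α (0–30 μg/ml). XTT added for 4 h; absorbance read at 490 nm and normalised to untreated cultures; mean ± one SD.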

**Q.** For CC(C)C[C@H](NC(=O)[C@@H](O)[C@H](N)Cc1ccccc1)C(=O)O [UBENIMEX], which Activity is on record?
**A.** < 10%

What follows are compounds tested on HT-1080 (assay: Cytotoxicity against human HT1080 cells assessed as cell growth inhibition after 72 hrs by XTT assay).
Assay type: functional
Set-up: scale not given: the % may be the effect or the level left
In short: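 HT-1080 cells cultured adherent in DMEM with 2 mM L-glutamine, 10% heat-inactivated FBS and 1% penicillin–streptomycin at 37 °C, 5% CO2. Exposed 72 h to inhibitor (0–300 μM from 0.1 M NaOH stocks diluted in medium; NaOH vehicle controls), with or without TNF-α (0–30 μg/ml). XTT for 4 h, absorbance at 490 nm, growth expressed relative to untreated cells; mean ± one SD.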

**Q.** For CC(C)C[C@H](NC(=O)[C@@H](O)[C@H](N)Cc1ccccc1)C(=O)O [UBENIMEX], which Activity is on record?
**A.** < 10%

The compounds below were run on PANC-1 (assay: Cytotoxicity against human PANC1 cells assessed as cell growth inhibition at 300 uM after 72 hrs by XTT assay relative to control).
Assay type: functional
Set-up: scale not given: the % may be the effect or the level left
In short: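 PANC-1 cells cultured adherent in DMEM with 2 mM L-glutamine, 10% non-heat-inactivated FBS and penicillin–streptomycin at 37 °C, 5% CO2. Inhibitor (0–300 μM, 0.1 M NaOH stock diluted in medium) applied 72 h, with controls given matching 0.1 M NaOH. XTT incubation 4 h, A490 read, values normalised to untreated culture as percentage growth.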

**Q.** CCC(N)P(=O)(O)Oc1ccc(C(C)(C)C)cc1 (stereo unspecified) was tested. Which Activity did it give?
**A.** 26%

What follows are compounds tested on HT-1080 (assay: Cytotoxicity against human HT1080 cells assessed as cell growth inhibition after 72 hrs by XTT assay in the presence of TNFalpha relative to control).
Assay type: functional
Set-up: scale not given: the % may be the effect or the level left
In short: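 HT-1080 cells grown adherent in DMEM with 2 mM L-glutamine, 10% heat-inactivated FBS and penicillin–streptomycin at 37 °C, 5% CO2. Inhibitor (0–300 μM, from 0.1 M NaOH stock, diluted in medium) co-applied with TNF-α (0–30 μg/ml) for 72 h. Controls received matching 0.1 M NaOH. XTT added for 4 h, A490 read, normalised to untreated cells.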

**Q.** With CCC(N)P(=O)(O)Oc1ccc(C(C)(C)C)cc1 (stereo unspecified) as the compound, how does the Activity read?
**A.** 60%

The compounds below were run against Aminopeptidase N (Homo sapiens, UniProt P15144) (assay: Inhibition of aminopeptidase N).
Aminopeptidase N (Homo sapiens, UniProt P15144), sequence (P15144 whole entry): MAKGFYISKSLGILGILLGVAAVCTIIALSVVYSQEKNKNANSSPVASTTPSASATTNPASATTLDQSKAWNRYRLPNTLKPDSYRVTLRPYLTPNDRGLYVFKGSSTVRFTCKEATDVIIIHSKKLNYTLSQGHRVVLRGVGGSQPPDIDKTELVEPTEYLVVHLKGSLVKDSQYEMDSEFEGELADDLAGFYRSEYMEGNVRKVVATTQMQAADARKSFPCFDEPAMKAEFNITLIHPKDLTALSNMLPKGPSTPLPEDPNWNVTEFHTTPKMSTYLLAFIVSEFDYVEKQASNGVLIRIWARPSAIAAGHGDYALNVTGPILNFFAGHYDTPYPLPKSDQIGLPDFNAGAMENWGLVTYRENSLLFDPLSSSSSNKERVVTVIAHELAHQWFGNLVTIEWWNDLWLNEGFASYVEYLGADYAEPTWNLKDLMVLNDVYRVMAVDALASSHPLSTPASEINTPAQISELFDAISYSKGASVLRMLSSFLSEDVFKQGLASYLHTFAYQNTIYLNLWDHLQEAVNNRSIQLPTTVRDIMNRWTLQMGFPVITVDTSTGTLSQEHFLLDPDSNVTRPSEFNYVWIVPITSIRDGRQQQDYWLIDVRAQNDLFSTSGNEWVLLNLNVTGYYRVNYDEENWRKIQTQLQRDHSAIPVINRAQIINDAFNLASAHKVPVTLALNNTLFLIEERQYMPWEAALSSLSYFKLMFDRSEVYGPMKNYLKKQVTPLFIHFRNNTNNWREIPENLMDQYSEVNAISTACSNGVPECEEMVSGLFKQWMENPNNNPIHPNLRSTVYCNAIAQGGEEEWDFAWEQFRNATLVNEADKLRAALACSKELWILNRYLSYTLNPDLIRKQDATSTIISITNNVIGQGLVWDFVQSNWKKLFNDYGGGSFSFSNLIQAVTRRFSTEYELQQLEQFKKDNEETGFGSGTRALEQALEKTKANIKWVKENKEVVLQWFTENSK

**Q.** Which Ki does the source give for CC(C)CC(N)P(=O)(O)Oc1ccccc1 (stereo unspecified) here?
**A.** 53 µM

**Q.** NC(Cc1ccccc1)P(=O)(O)O (stereo unspecified) was tested. Which Ki did it give?
**A.** 27.5 µM

**Q.** NC(Cc1ccccc1)P(=O)(O)Oc1ccccc1 (stereo unspecified) was tested. Which Ki did it give?
**A.** 27.5 µM

**Q.** How did the Ki turn out when CC(C)CC(N)P(=O)(O)O (stereo unspecified) was run?
**A.** 53 µM

These compounds were tested against Cytosol aminopeptidase (Homo sapiens, UniProt P28838) (assay: Inhibition of leucine aminopeptidase).
Cytosol aminopeptidase, sequence (P28838 whole entry): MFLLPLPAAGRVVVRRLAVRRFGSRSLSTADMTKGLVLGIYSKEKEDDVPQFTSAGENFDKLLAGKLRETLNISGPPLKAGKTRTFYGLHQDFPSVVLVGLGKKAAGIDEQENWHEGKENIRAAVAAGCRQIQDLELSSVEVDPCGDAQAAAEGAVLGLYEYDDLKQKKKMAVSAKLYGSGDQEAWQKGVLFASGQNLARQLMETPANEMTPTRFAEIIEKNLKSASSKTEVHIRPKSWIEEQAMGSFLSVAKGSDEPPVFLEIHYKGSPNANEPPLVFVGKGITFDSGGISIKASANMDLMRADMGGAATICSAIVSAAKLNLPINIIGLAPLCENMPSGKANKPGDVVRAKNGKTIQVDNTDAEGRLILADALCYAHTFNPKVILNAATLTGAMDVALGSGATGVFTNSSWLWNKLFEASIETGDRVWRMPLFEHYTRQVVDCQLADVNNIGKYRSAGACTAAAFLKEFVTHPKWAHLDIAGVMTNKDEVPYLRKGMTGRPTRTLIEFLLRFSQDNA

**Q.** Which Ki does the source give for CC(C)CC(N)P(=O)(O)Oc1ccccc1 (stereo unspecified) here?
**A.** 0.23 µM

**Q.** NC(Cc1ccccc1)P(=O)(O)O (stereo unspecified) was tested. Which Ki did it give?
**A.** 0.42 µM

**Q.** For NC(Cc1ccccc1)P(=O)(O)Oc1ccccc1 (stereo unspecified), which Ki is on record?
**A.** 0.42 µM
